High-throughput results: PubChem BioAssay, Columbia University Molecular Screening Center
The entries come from a sample that favours hits as a whole.
INS promoter act: activators of insulin promoter-driven GFP, primary screen, imaging, TRM-6 cells (human fetal islet line), eGFP reporter, cell count. plate-scaled: unstimulated 0, stimulated control 100. activation, % at 2 µM. 130,000 tested, 0.81% active. AID 1296, 2008;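 active means activation at 2 µM above a set limit, confirmed on inspection of the cell images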;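 further: share of cells whose green reporter signal exceeds an intensity cutoff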
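Assay system: TRM-6 human fetal islet cells, insulin promoter–eGFP reporter; Also added: 0.75 µM tamoxifen as reporter inducer; Schedule: 15 h tamoxifen pre-treatment, 48 h compound treatment at 37 °C; Signal: fixed-cell fluorescence microscopy, eGFP plus Hoechst; Read-out: percent activation from GFP-positive cell fraction; Control set: stimulated and unstimulated wells.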
Of the large screens only hits and unclear results are named; the others gave an inactive call; [ ] = another dose, or the depositor's remark.

CCOc1ccc2ccccc2c1/C=N/NC(=O)CC1(C)OCCCO1	none
CCOC(=O)CSc1ccc(S(=O)(=O)N(C)C2CCCCC2)cc1[N+](=O)[O-]	none
CC(=O)Nc1nnc(CCS(=O)(=O)c2ccc(C)c(C)c2)s1	none
CCCn1c(SCC(=O)c2cc(C)ccc2C)n[nH]c1=O	INS promoter act 100
COc1ccccc1-c1noc(-c2ccccc2C(=O)Nc2ccccc2)n1	none
CN=c1sc2ccccc2n1CC(O)COCc1ccco1 (stereo not drawn)	none
CNC(=O)CSCc1c(F)cccc1Cl	none
O=C(/C=C/c1c(Cl)cccc1Cl)n1cccn1	none
CN1CCN(C(c2ccccc2)c2nnnn2Cc2ccccc2)CC1 (stereo not drawn)	none
Clc1ccc(CSc2nnc(CNc3cccc(Cl)c3)o2)cc1	none
CCN1C(=O)/C(=C\N2CCN(C)CC2)SC1=S	none
Cc1cc(OC(=O)C(c2ccccc2)c2ccccc2)c([N+](=O)[O-])c(=O)[nH]1	none
CCN(CC)CC(=O)N1c2ccccc2Sc2ccc(Cl)cc21	none
COc1ccc(N2CCN(C(=O)CN(c3ccccc3)S(=O)(=O)c3ccc(OC)cc3)CC2)cc1	INS promoter act 80
COc1ccc(S(=O)(=O)N2CCC(C(=O)N3CCCCC3)CC2)cc1Cl	none
O=C(NC1CCC(NC(=O)C2CCCO2)CC1)C1CCCO1 (stereo not drawn)	none
COc1ccc(Nc2nc(C)cc(=O)[nH]2)cc1	none
CS(=O)(=O)N(CC(=O)NCc1ccco1)c1ccccc1Cl	none
CCOc1ccc2c(c1)C(C)=CC(C)(C)N2C(=O)Nc1ccccc1	INS promoter act 81
O=C(CCCn1c(=O)[nH]c2cc(Cl)ccc2c1=O)NCCCN1CCCC1	none
O=C1NCCN(Cc2cccc(Oc3ccccc3)c2)C1CC(=O)N1CCCO1 (stereo not drawn)	none
N#CC(C#N)=C1C=C2C=C(N3CCCCC3)CCC2CC1 (stereo not drawn)	INS promoter act 212
O=C(Cn1c(=O)n(-c2ccc(F)cc2)c(=O)c2sccc21)NC1CCCCC1	none
CC(C)n1nnnc1SCC(=O)NCCc1ccccc1	INS promoter act 75
CCNC(=S)N(Cc1ccc2c(c1)OCO2)C1CC(=O)N(c2ccc(F)cc2)C1=O (stereo not drawn)	none
Cc1ccc(S(=O)(=O)N(C)C)cc1NC(=O)COC(=O)c1ccc2c(c1)OCO2	none
O=[N+]([O-])c1ccc(N/N=C/c2c[nH]c3ccccc23)cc1	INS promoter act 223
CCN(CC)c1ccc(C=C2C(=O)OC(c3ccccc3)OC2=O)cc1 (stereo not drawn)	INS promoter act 312.5
CC1=NN(C(=O)c2ccccc2-n2cccc2)C(O)(C(F)(F)F)C1 (stereo not drawn)	none
CCN(CC)CCn1c(N)cc(=O)[nH]c1=O	none
CN(C)C(CNC(=O)CSc1nnc(-c2ccco2)o1)c1ccccc1 (stereo not drawn)	none
CCOc1ccc(NC(=O)CCn2cccc2)cc1	none
COC(CNC(=O)c1c[nH]c2ccc(S(=O)(=O)N3CCC4(CC3)OCCO4)cc2c1=O)OC	INS promoter act 400.0
COc1ccc(NS(=O)(=O)c2cc(C(=O)N3CCN(C(C)=O)CC3)ccc2Cl)cc1	none
CCN(CC)c1ccc(C2NC(=O)NC(C)=C2C(=O)Nc2ccccc2)cc1 (stereo not drawn)	none
Brc1cccc(C2CC(c3ccccc3)n3nnnc3N2)c1 (stereo not drawn)	none
COc1ccc(CCNC(=O)CC2SC(=NCCc3ccccc3)NC2=O)cc1OC (stereo not drawn)	none
O=C(O)C1Nc2c(O)cc(Cl)c([N+](=O)[O-])c2C2C=CCC12 (stereo not drawn)	none
COc1ccc(C=O)cc1CSc1nnc(COc2cccc3cccnc23)o1	none
CC1CCCCC1NC(=O)/C(C#N)=C/c1ccccc1F (stereo not drawn)	none
CCCCN1C(=O)C(=O)N(c2ccccc2)C1=S	none
COc1ccc(CCNc2cc(=O)[nH]c(N)n2)cc1	INS promoter act 615.4
CCNc1nc(N)nc(-c2cc(Cl)ccc2O)n1	none
COc1ccc2[nH]c(=O)c(CN(C(C)=O)c3cccc(C)c3)cc2c1	none
CCCN(CCC)c1nc(N)nc(-c2cc(Cl)ccc2OC)n1	INS promoter act 83
CCCCN1C(=O)C(O)(CC(=O)c2c(C)coc2C)c2ccccc21 (stereo not drawn)	none
O=C1C2CC=CCC2C(=O)N1c1ccc(NCCc2ccc(O)cc2)c([N+](=O)[O-])c1 (stereo not drawn)	none
CN(C)S(=O)(=O)Nc1ccccc1C(N)=O	none
COc1cccc(SCC2CSc3nc4ccccc4c(=O)n32)c1 (stereo not drawn)	none
O=C(c1ccccc1[N+](=O)[O-])N1CCCN(C(=O)c2ccccc2[N+](=O)[O-])CC1	none
Cc1ccc(OCCOCCOc2cccc3cccnc23)c(Br)c1	none
N#C/C(=C/c1cn(CC(=O)O)c2ccccc12)c1ccc(F)cc1	none
O=C(NCCc1ccccn1)C1CC(=O)N(Cc2ccccc2Cl)C1 (stereo not drawn)	INS promoter act 131
COc1cc(-c2nnc(Sc3ccc(C(F)(F)F)cc3[N+](=O)[O-])o2)cc(OC)c1OC	none
CCCn1c(SCC(=O)Nc2ccccc2Oc2ccccc2)n[nH]c1=O	none
Cc1ccc(CNC(=O)C(=O)NCC2OCCN2S(=O)(=O)c2cccs2)cc1 (stereo not drawn)	none
Cc1ccsc1/C=C(\C#N)C(=O)NCc1ccco1	none
CCOC(=O)C1CCN(C(=O)C2CCCCC2)CC1	INS promoter act 561.5
CCCCN(C)C1=CC2=CC(=C(C#N)C#N)CCC2CC1 (stereo not drawn)	INS promoter act 245[fluoresces]
COc1ccccc1/C=C/C(=O)N1CCCC1	none
Cc1nn(Cc2c(F)c(F)c(F)c(F)c2F)c(C)c1NC(=O)c1c([N+](=O)[O-])cnn1C	none
Cn1c(=O)n(C)c2cc([N+](=O)[O-])c(N3CCN(C(=O)C(C)(C)C)CC3)cc21	none
CCC(NC(=O)c1ccc([N+](=O)[O-])cc1[N+](=O)[O-])c1ccccc1 (stereo not drawn)	INS promoter act 80.0
O=C(CN1CCCc2ccccc21)NCCc1ccc(Cl)cc1	INS promoter act 300
O=C(CCCCCNC(=O)c1ccccc1)C[N+](=O)[O-]	none
CN(C)C=Nc1c(Br)cc(Br)c2nonc12	INS promoter act 203
COc1ccc(N2CCN(C(=O)CCNC(=O)c3ccccc3)CC2)cc1	none
Cc1c(C)c(C)c(S(=O)(=O)N2CCNCC2)c(C)c1C	none
CCOC(=O)N1CCC(N(CCN(C)C)C(=S)Nc2cc(C)cc(C)c2)CC1	none
CCN(CC)S(=O)(=O)c1ccc2[nH]cc(C(=O)NCCC3=CCCCC3)c(=O)c2c1	none
CN(C)C=Nc1nonc1-c1ncn[nH]1	none
COc1ccc2c(-c3ccccc3)cc(SCC(=O)N(C)C)nc2c1	none
O=C(c1ccco1)N1CCN(C(c2ccc(Cl)cc2)c2nnnn2Cc2ccccc2)CC1 (stereo not drawn)	none
C=CCOc1c(CNc2cccc(C(=O)O)c2)cccc1OCC	none
Cc1ccc2c(CC(=O)NC3CCCc4ccccc43)coc2c1 (stereo not drawn)	none
Cc1ccc(Cl)cc1NC(=S)NCCCSC1CCCCC1	none
CN(CC(=O)N1CCCC1)S(=O)(=O)c1ccc2ccccc2c1	none
COc1cccc(-c2noc(-c3ccc(Br)o3)n2)c1	none
Cc1nc2ccccc2c(=O)n1CC(=O)N1CCOCC1	none
CCC(C)C(=O)NCCc1ccc(S(N)(=O)=O)cc1 (stereo not drawn)	none
CCOC(=O)c1c(NC(=O)CSC(=S)N2CCOCC2)sc(C)c1C	none
CCOC(=O)NC(c1ccccc1)C1CCCCC1=O (stereo not drawn)	none
CCOC(=O)N1CCN(C(=O)c2ccc(OC)c(S(=O)(=O)N3CCOCC3)c2)CC1	none
